In series [1] the test system is Human immunodeficiency virus 1. The experiment in a line: Fold resistance, ratio of EC50 for HIV-1 harboring NNTRI-resistant reverse transcriptase Y181C mutant infected in human MT4 cells to EC50 for wild type HIV-1 NL4-3 infected in human MT4 cells. It counts as functional. A digest of the protocol: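 MT-4 cells infected with HIV-1 mutant (K103N or Y181C) or wild-type NL4-3, with drug present. […] Fold resistance is the mutant EC50 divided by the wild-type NL4-3 EC50. EC50 values are means of at least two experiments.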

In series [2] the test system is Human immunodeficiency virus 1. Nature of the series: Fold resistance, ratio of ID50 for HIV-1 recombinant NNTRI-resistant reverse transcriptase K103N mutant to ID50 for wild type HIV-1 recombinant reverse transcriptase. In a few lines:
(§1)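 Recombinant wt or mutant HIV-1 RT, purified to >95%, at 2-4 nM. RNA-dependent DNA polymerase activity with 0.5 µg poly(rA)/oligo(dT)10:1 (0.3 µM 3'-OH ends), 10 µM [3H]-dTTP and 8% final DMSO. Incorporation was sampled at 2-min intervals. ID50 came from fitting to a fully non-competitive model. Ratio is ID50 mutant/ID50 wt. Means of at least three experiments.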

For series [3], the system named is Human immunodeficiency virus type 1 reverse transcriptase (Human immunodeficiency virus 1), Q72547 [L100I].
In series [4] the test system is Human immunodeficiency virus 1. The experiment in a line: Fold resistance, ratio of EC50 for HIV-1 harboring NNTRI-resistant reverse transcriptase K103N mutant infected in human MT4 cells to EC50 for wild type HIV-1 NL4-3 infected in human MT4 cells. It is filed as functional.
Series [5] is described as follows: Selectivity index, ratio of CC50 for human MT4 cells to EC50 for wild type HIV-1 NL4-3 infected in human MT4 cells. It is filed as toxicity, cell-based. Particulars: read-out: Ratio CC50/EC50. In a few lines:
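Ratio of CC50 to EC50, both from MTT readings in MT-4 cells at day 5. CC50 was taken in mock-infected cells and EC50 in cells infected with wild-type NL4-3. Values are means of at least two experiments.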

Series [6] has as its system Human immunodeficiency virus type 1 reverse transcriptase (Human immunodeficiency virus 1), Q72547 [Y181I].
Series [7] relates to Human immunodeficiency virus 1. The experiment in a line: Fold resistance, ratio of ID50 for HIV-1 recombinant NNTRI-resistant reverse transcriptase L100I mutant to ID50 for wild type HIV-1 recombinant reverse transcriptase. A digest of the protocol:
as §1

The nature of series [8]: Cytotoxicity against human MT4 cells assessed as induction of cell death by MTT method. It is filed as cell-based. A digest of the protocol:
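Mock-infected MT-4 cells exposed to a range of drug concentrations. Viability read by MTT colorimetry at day 5. […] Top concentration was limited where compound precipitated in the culture medium. Means of at least two experiments.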

Series [9] deals with Human immunodeficiency virus 1. The experiment in a line: Antiviral activity against HIV-1 harboring NNTRI-resistant reverse transcriptase Y188L mutant infected in human MT4 cells assessed as inhibition of virus-induced cytopathic effect by MTT method. It counts as functional, organism-based. The following applies: Human immunodeficiency virus 1, MT4. In a few lines:
(§2)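 MT-4 lymphoid cells infected with HIV-1 carrying RT K103N, Y181C or Y188L, with a range of drug concentrations present. Viable cells counted by MTT colorimetric assay at day 5 post-infection. […] Highest concentration tested was limited by precipitation in culture medium. Means of at least two experiments.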

Series [10] concerns Human immunodeficiency virus type 1 reverse transcriptase (Human immunodeficiency virus 1), Q72547 [K103N].
In series [11] the test system is Human immunodeficiency virus 1. The experiment in a line: Fold resistance, ratio of ID50 for HIV-1 recombinant NNTRI-resistant reverse transcriptase Y181I mutant to ID50 for wild type HIV-1 recombinant reverse transcriptase. In a few lines: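 RNA-dependent DNA polymerase activity with 0.5 µg poly(rA)/oligo(dT)10:1 (0.3 µM 3'-OH ends), 10 µM [3H]-dTTP and 8% final DMSO. Incorporation was sampled at 2-min intervals. ID50 came from fitting to a fully non-competitive model. Means of at least three experiments.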

Series [12] relates to Human immunodeficiency virus 1. Nature of the series: Antiviral activity against HIV-1 harboring NNTRI-resistant reverse transcriptase Y181C mutant infected in human MT4 cells assessed as inhibition of virus-induced cytopathic effect by MTT method. It is filed as functional, organism-based. Particulars: Human immunodeficiency virus 1, MT4. In a few lines:
as §2

The target of series [13] is Human immunodeficiency virus type 1 reverse transcriptase (Human immunodeficiency virus 1) (UniProt Q72547).
Series [14] has as its system Human immunodeficiency virus 1. The experiment in a line: Antiviral activity against HIV-1 harboring NNTRI-resistant reverse transcriptase K103N mutant infected in human MT4 cells assessed as inhibition of virus-induced cytopathic effect by MTT method. It counts as functional, organism-based. Particulars: Human immunodeficiency virus 1, MT4.
Series [15] relates to Human immunodeficiency virus 1. Nature of the series: Fold resistance, ratio of EC50 for HIV-1 harboring NNTRI-resistant reverse transcriptase Y188L mutant infected in human MT4 cells to EC50 for wild type HIV-1 NL4-3 infected in human MT4 cells. It is filed as functional. In a few lines: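 HIV-1 NL4-3 (wt) or Y188L mutant infection of MT-4 cells across a range of drug concentrations. Viable cells were counted by MTT at day 5 post-infection. […] Fold resistance is mutant EC50 over wt EC50. Means of at least two experiments.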

For series [16], the system named is Human immunodeficiency virus 1. Nature of the series: Antiviral activity against wild type HIV-1 NL4-3 infected in human MT4 cells assessed as inhibition of virus-induced cytopathic effect by MTT method. It is filed as functional, organism-based. The following applies: Human immunodeficiency virus 1, NL4-3, MT4. In a few lines:
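MT-4 lymphoid cells infected with wild-type HIV-1 NL4-3 while exposed to a range of drug concentrations. Viable cells counted by tetrazolium (MTT) colorimetry at day 5 post-infection. Means of at least two experiments.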

The test system of series [17] is Human immunodeficiency virus 1. The experiment in a line: Ratio of efavirenz EC50 to compound EC50 for wild type HIV-1 NL4-3 infected in human MT4 cells. It is filed as functional.

Turning to `Cc1c(C(C)c2c(F)cccc2F)nc(SC2CCCC2)[nH]c1=O` (racemic), the “Ratio EC50” value in series [1] is 100; in series [4] it was 230. Also, the results for the Ratio in [2], in [7] and in series [11] were 6, 60 and 180, respectively. In addition, the ID50 came to 300 nM in series [3], 900 nM in series [6], 30 nM in series [10] and 5 nM in series [13]. The selectivity ratio in [5] is greater than 3000. The CC50 in [8] is greater than 3000 nM. For the same molecule, the concentration giving a half-maximal response (EC50) in series [9] is greater than 3000 nM; in [12], 100 nM.

With `CCC(C)Sc1nc(C(C)c2c(F)cccc2Cl)cc(=O)[nH]1` (racemic), the “Ratio EC50” value amounted to 3600 in series [1], 1000 in series [4] and 7500 in [15]. In addition, the half-maximal effective concentration (EC50) worked out at 1000 nM in [14], 7500 nM in [9], 1 nM in [16] and 3600 nM in [12]. The Ratio amounted to 375 in series [2], 25 in series [7] and 2640 in [11]. Also, the selectivity ratio in [5] was greater than 73000. For the same molecule, the half-maximal cytotoxic concentration (CC50) in [8] is greater than 73000 nM.

For `CCCSc1nc(C(C)c2c(F)cccc2Cl)c(C)c(=O)[nH]1` (racemic), the “Ratio EC50” value came out at 5200 in series [1], 7000 in series [4] and 140 in [17]. Further, the EC50 in series [14] was 350 nM; in series [9], greater than 1500 nM; in [16], 0.05 nM; in series [12], 260 nM. In addition, the ID50 was 90 nM in [3], 1500 nM in series [10] and 0.9 nM in series [13]. Besides, the selectivity ratio in series [5] is greater than 30000. Moreover, the CC50 in series [8] is greater than 1500 nM.

For the molecule `CCCCSc1nc(C(C)c2c(F)cccc2Cl)c(C)c(=O)[nH]1` (racemic), the “Ratio EC50” value turned out to be 2067 in series [1], 2200 in [4] and 23 in series [17]. Besides, the EC50 in series [14] is 660 nM; in [9], greater than 1500 nM; in [16], 0.3 nM; in series [12], 620 nM. Moreover, the Ratio came out at 310 in [2], 52 in series [7] and 20000 in series [11]. Besides, the values for the ID50 in [3], in series [10] and in series [13] were 156 nM, 930 nM and 3 nM, respectively. Besides, the selectivity ratio in series [5] was greater than 5000. Besides, the CC50 in [8] is greater than 1500 nM.

Take `Cc1c(C(C)c2c(F)cccc2Cl)nc(SC2CCCC2)[nH]c1=O` (racemic): the “Ratio EC50” value worked out at 7667 in [1], 3100 in series [4], 96667 in series [15] and 230 in series [17]. In addition, the EC50 amounted to 93 nM in series [14], 2900 nM in series [9], 0.03 nM in [16] and 230 nM in series [12]. Also, the ID50 stood at 120 nM in [3], 1300 nM in [10] and 11 nM in [13]. Moreover, the selectivity ratio in [5] is greater than 500000. The 50% cytotoxic concentration (CC50) in [8] is greater than 15000 nM.

The values above are taken from ChEMBL document CHEMBL3286172, “Exploring the role of 2-chloro-6-fluoro substitution in 2-alkylthio-6-benzyl-5-alkylpyrimidin-4(3H)-ones: effects in HIV-1-infected cells and in HIV-1 reverse transcriptase enzymes” (J Med Chem, 2014).
